Experiments:
[1] = test system: Epidermal growth factor receptor (Homo sapiens), P00533 [G719S]; experiment: Binding affinity to human partial length EGFR G719S mutant (R669 to V1011 residues) expressed in Escherichia coli BL21 at 1 uM by Kinomescan method relative to control
[2] = test system: Epidermal growth factor receptor (Homo sapiens), P00533 [T790M]; experiment: Binding affinity to human partial length EGFR T790M mutant (R669 to G1022 residues) expressed in HEK293 cells at 1 uM by Kinomescan method relative to control; assay type: cell-based
[3] = target: Ribosomal protein S6 kinase alpha-1 (Homo sapiens) (UniProt Q15418); experiment: Binding affinity to wild-type human partial length C-terminal RSK1 kinase domain 2 (P360 to L681 residues) expressed in Escherichia coli BL21 at 1 uM by Kinomescan method relative to control
[4] = target: Serine/threonine-protein kinase DCLK2 (Homo sapiens) (UniProt Q8N568); experiment: Binding affinity to wild-type human partial length DCAMKL2 (K273 to V664 residues) expressed in Escherichia coli BL21 at 1 uM by Kinomescan method relative to control
[5] = target: MAP kinase-activated protein kinase 5 (Homo sapiens) (UniProt Q8IW41); experiment: Binding affinity to wild-type human partial length MAPKAPK5 (M1 to D322 residues) expressed in HEK293 cells at 1 uM by Kinomescan method relative to control; assay type: cell-based
[6] = target: Mitogen-activated protein kinase kinase kinase kinase 1 (Homo sapiens) (UniProt Q92918); experiment: Binding affinity to wild-type human full length HPK1 (M1 to R799 residues) expressed in Escherichia coli BL21 at 1 uM by Kinomescan method relative to control
How it was run: (§1)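 Run as one kinome-wide competition binding panel with each compound at a single fixed concentration. Results were plotted as a kinome-wide selectivity map.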

[7] = target: Ephrin type-B receptor 1 (Homo sapiens) (UniProt P54762); experiment: Binding affinity to wild-type human partial length EPHB1 (P589 to T911 residues) expressed in Escherichia coli BL21 at 1 uM by Kinomescan method relative to control
[8] = test system: Phosphatidylinositol 4,5-bisphosphate 3-kinase catalytic subunit alpha isoform (Homo sapiens), P42336 [E542K]; experiment: Binding affinity to human partial length PIK3CA E542K mutant (R108 to N1068 residues) expressed in HEK293 cells at 1 uM by Kinomescan method relative to control; assay type: cell-based
[9] = target: Serine/threonine-protein kinase RIO3 (Homo sapiens) (UniProt O14730); experiment: Binding affinity to wild-type human full length RIOK3 (M1 to E519 residues) expressed in Escherichia coli BL21 at 1 uM by Kinomescan method relative to control
How it was run: (§2)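 Kinome-wide competition binding panel run by an outside provider, with each compound tested at a single concentration. Activity is read against the kinase panel.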

[10] = target: Vascular endothelial growth factor receptor 1 (Homo sapiens) (UniProt P17948); experiment: Binding affinity to wild-type human partial length FLT1 (R781 to F1239 residues) expressed in Escherichia coli BL21 at 1 uM by Kinomescan method relative to control
[11] = target: ALK tyrosine kinase receptor (Homo sapiens) (UniProt Q9UM73); experiment: Binding affinity to wild-type human partial length ALK (I1088 to E1409 residues) expressed in HEK293 cells at 1 uM by Kinomescan method relative to control; assay type: cell-based
[12] = target: Vascular endothelial growth factor receptor 3 (Homo sapiens) (UniProt P35916); experiment: Binding affinity to wild-type human partial length FLT4 (E821 to E1196 residues) expressed in Escherichia coli BL21 at 1 uM by Kinomescan method relative to control
[13] = target: Serine/threonine-protein kinase TAO1 (Homo sapiens) (UniProt Q7L7X3); experiment: Binding affinity to wild-type human partial length TAOK1 (M1 to A320 residues) expressed in HEK293 cells at 1 uM by Kinomescan method relative to control; assay type: cell-based
[14] = target: Fibroblast growth factor receptor 3 (Homo sapiens) (UniProt P22607); experiment: Binding affinity to wild-type human partial length FGFR3 (R442 to S771 residues) expressed in Escherichia coli BL21 at 1 uM by Kinomescan method relative to control
[15] = target: Cyclin-dependent kinase 11B (Homo sapiens) (UniProt P21127); experiment: Binding affinity to wild-type human partial length CDC2L1 (P353 to G692 residues) expressed in Escherichia coli BL21 at 1 uM by Kinomescan method relative to control
[16] = target: Interferon-induced, double-stranded RNA-activated protein kinase (Homo sapiens) (UniProt P19525); experiment: Binding affinity to wild-type human partial length PRKR (F247 to C551 residues) expressed in Escherichia coli BL21 at 1 uM by Kinomescan method relative to control
[17] = target: Phosphatidylinositol 4,5-bisphosphate 3-kinase catalytic subunit beta isoform (Homo sapiens) (UniProt P42338); experiment: Binding affinity to wild-type human partial length PIK3CB (P118 to S1070 residues) expressed in HEK293 cells at 1 uM by Kinomescan method relative to control; assay type: cell-based
[18] = test system: Mast/stem cell growth factor receptor Kit (Homo sapiens), P10721 [A829P]; experiment: Binding affinity to human partial length KIT A829P mutant (I571 to D952 residues) expressed in HEK293 cells at 1 uM by Kinomescan method relative to control; assay type: cell-based
[19] = target: Mitogen-activated protein kinase 12 (Homo sapiens) (UniProt P53778); experiment: Binding affinity to wild-type human full length p38-gamma (M1 to L367 residues) expressed in HEK293 cells at 1 uM by Kinomescan method relative to control; assay type: cell-based; how it was run: as §2
[20] = target: Serine/threonine-protein kinase RIO2 (Homo sapiens) (UniProt Q9BVS4); experiment: Binding affinity to wild-type human partial length RIOK2 (M1 to D313 residues) expressed in HEK293 cells at 1 uM by Kinomescan method relative to control; assay type: cell-based
[21] = target: Epithelial discoidin domain-containing receptor 1 (Homo sapiens) (UniProt Q08345); experiment: Binding affinity to wild-type human partial length DDR1 (R565 to V876 residues) expressed in Escherichia coli BL21 at 1 uM by Kinomescan method relative to control
[22] = test system: Phosphatidylinositol 4,5-bisphosphate 3-kinase catalytic subunit alpha isoform (Homo sapiens), P42336 [C420R]; experiment: Binding affinity to human partial length PIK3CA C420R mutant (R108 to N1068 residues) expressed in HEK293 cells at 1 uM by Kinomescan method relative to control; assay type: cell-based
[23] = target: Serine/threonine-protein kinase 26 (Homo sapiens) (UniProt Q9P289); experiment: Binding affinity to wild-type human full length MST4 (M1 to P416 residues) expressed in HEK293 cells at 1 uM by Kinomescan method relative to control; assay type: cell-based; how it was run: as §1
[24] = target: Serine/threonine-protein kinase PLK2 (Homo sapiens) (UniProt Q9NYY3); experiment: Binding affinity to wild-type human partial length PLK2 (H58 to F354 residues) expressed in HEK293 cells at 1 uM by Kinomescan method relative to control; assay type: cell-based
[25] = target: Serine/threonine-protein kinase/endoribonuclease IRE1 (Homo sapiens) (UniProt O75460); experiment: Binding affinity to wild-type human partial length ERN1 (S551 to E852 residues) expressed in HEK293 cells at 1 uM by Kinomescan method relative to control; assay type: cell-based

Chain of Serine/threonine-protein kinase RIO3 (Homo sapiens) (O14730 whole entry, the tested form may be a part): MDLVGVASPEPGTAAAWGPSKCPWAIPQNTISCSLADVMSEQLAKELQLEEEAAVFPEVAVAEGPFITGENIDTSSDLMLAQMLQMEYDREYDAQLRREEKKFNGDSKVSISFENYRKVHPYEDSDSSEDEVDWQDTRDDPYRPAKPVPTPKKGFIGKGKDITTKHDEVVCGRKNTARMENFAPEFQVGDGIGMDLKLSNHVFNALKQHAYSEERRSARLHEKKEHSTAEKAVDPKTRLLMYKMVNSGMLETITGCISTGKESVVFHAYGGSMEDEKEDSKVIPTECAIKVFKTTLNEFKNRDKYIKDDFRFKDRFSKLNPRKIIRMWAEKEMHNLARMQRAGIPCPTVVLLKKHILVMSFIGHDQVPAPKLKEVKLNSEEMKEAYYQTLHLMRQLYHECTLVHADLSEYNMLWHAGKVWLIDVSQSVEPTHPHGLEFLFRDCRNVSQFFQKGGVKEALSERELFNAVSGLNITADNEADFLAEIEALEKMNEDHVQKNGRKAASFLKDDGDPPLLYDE
Chain of Phosphatidylinositol 4,5-bisphosphate 3-kinase catalytic subunit beta isoform (Homo sapiens) (P42338 whole entry, looked up, the tested form may be a part, canonical isoform): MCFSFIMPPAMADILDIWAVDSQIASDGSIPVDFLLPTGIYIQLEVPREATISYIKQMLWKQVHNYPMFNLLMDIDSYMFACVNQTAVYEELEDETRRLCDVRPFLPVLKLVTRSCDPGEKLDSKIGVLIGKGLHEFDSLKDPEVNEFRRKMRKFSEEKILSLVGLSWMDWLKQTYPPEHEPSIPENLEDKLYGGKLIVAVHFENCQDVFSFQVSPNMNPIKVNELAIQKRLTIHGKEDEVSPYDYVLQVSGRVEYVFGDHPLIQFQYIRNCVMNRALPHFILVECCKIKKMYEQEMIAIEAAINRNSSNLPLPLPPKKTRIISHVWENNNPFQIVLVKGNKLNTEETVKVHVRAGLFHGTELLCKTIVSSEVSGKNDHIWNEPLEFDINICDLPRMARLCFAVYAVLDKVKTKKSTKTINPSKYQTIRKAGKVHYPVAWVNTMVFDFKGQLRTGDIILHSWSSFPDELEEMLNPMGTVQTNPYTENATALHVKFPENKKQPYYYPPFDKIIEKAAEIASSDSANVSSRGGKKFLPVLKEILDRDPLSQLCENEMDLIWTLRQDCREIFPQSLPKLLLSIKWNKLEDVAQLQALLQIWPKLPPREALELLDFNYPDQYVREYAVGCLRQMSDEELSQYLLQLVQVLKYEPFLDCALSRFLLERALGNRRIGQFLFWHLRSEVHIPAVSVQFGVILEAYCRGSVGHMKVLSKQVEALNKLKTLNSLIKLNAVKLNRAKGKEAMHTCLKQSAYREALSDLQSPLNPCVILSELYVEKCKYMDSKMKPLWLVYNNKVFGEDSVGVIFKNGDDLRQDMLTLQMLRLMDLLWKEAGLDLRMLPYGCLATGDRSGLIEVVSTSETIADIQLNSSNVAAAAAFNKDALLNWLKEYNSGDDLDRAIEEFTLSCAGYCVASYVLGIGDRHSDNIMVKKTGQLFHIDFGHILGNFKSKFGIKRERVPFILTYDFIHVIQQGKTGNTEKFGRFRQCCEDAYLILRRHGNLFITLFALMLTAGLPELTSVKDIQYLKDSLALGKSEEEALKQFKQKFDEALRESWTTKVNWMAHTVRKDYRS
Chain of Phosphatidylinositol 4,5-bisphosphate 3-kinase catalytic subunit alpha isoform (Homo sapiens), P42336 [C420R] (P42336 whole entry C420R, the tested form may be a part, canonical isoform): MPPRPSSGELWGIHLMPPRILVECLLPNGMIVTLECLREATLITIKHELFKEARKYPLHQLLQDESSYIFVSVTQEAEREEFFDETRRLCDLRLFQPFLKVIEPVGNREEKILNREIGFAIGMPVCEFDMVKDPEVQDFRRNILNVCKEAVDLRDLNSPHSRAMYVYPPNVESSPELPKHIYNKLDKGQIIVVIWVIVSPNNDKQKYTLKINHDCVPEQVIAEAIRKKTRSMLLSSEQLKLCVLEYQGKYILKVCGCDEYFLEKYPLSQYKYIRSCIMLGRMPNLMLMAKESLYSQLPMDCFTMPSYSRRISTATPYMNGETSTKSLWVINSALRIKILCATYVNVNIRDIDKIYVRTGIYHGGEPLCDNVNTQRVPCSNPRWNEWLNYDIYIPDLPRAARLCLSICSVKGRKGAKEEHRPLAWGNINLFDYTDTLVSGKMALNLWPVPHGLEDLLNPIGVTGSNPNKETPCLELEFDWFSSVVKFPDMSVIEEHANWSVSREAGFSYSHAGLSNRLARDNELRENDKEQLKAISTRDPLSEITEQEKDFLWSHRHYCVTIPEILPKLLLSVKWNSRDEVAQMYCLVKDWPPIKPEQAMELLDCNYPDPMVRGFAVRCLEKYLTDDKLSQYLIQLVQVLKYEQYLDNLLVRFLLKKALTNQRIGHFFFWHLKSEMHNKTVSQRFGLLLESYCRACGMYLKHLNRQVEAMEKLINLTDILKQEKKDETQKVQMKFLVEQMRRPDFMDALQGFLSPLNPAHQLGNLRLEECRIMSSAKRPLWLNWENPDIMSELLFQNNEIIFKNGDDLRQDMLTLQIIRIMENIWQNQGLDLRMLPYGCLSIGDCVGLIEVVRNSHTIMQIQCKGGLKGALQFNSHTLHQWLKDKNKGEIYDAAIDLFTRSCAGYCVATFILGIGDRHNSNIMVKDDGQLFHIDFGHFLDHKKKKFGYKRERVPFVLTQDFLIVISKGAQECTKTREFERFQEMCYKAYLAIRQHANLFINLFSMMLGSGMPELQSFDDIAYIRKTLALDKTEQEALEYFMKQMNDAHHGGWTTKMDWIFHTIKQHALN
Chain of Ephrin type-B receptor 1 (Homo sapiens) (P54762 whole entry, the tested form may be a part, canonical isoform): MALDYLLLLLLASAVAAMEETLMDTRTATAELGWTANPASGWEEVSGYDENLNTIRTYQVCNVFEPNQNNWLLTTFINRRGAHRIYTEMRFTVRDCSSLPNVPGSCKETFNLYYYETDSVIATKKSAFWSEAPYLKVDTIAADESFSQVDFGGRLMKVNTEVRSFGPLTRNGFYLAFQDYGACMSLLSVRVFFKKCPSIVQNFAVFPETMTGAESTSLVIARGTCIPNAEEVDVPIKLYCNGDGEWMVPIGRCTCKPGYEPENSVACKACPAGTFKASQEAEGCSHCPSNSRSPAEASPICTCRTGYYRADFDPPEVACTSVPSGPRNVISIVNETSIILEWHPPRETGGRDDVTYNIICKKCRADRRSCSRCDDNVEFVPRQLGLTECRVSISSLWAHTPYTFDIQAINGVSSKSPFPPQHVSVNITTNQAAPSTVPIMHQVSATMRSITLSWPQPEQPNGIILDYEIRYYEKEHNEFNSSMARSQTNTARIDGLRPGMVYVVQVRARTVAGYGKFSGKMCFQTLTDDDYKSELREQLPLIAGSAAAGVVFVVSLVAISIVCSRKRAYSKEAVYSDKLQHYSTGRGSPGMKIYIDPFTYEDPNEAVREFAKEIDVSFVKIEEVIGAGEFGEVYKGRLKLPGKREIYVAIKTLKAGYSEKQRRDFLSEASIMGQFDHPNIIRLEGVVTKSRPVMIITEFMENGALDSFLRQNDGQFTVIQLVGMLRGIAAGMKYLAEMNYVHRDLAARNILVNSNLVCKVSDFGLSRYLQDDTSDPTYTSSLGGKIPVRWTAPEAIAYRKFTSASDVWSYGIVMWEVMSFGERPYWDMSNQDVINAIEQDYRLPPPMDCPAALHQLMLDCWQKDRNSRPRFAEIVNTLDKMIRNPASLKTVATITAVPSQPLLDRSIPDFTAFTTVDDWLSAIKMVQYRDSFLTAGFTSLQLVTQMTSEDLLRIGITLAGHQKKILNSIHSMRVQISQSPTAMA
Chain of Vascular endothelial growth factor receptor 3 (Homo sapiens) (P35916 whole entry, the tested form may be a part): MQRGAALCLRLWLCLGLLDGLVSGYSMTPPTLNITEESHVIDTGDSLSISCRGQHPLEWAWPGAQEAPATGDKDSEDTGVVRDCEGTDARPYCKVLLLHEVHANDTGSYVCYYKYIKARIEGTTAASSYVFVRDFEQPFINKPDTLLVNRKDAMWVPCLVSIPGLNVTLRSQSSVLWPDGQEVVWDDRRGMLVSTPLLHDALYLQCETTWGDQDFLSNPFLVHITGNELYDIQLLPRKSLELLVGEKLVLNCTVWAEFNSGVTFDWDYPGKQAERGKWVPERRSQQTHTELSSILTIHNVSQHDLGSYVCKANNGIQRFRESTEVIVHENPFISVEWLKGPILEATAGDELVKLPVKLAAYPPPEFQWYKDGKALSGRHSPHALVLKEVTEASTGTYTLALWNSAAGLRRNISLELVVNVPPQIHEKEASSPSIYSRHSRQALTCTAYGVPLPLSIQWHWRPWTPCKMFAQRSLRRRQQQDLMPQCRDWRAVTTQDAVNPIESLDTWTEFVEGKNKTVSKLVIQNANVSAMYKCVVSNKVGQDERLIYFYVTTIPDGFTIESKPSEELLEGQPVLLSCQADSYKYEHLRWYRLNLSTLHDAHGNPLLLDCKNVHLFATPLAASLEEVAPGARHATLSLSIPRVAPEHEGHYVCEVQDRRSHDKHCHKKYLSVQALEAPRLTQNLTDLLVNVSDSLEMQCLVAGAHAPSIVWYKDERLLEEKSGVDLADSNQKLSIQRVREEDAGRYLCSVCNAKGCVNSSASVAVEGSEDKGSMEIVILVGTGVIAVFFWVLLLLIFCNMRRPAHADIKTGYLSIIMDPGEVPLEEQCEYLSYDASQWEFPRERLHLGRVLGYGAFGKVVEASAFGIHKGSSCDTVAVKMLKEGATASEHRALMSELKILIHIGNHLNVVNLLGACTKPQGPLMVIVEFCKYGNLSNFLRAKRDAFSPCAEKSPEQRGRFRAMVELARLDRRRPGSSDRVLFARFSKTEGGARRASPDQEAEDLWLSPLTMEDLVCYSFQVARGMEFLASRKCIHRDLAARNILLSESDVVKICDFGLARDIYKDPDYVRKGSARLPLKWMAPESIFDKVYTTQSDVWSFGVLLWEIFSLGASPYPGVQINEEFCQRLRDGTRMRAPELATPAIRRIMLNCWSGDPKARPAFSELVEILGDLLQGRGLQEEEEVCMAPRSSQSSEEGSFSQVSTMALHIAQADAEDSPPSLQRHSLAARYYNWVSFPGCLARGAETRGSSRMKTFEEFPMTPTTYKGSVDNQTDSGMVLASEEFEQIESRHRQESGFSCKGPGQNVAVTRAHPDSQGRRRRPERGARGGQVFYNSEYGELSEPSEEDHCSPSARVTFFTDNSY

With `CCC(=O)Nc1ccc(C(=O)Nc2ccc(Nc3ncc4c(n3)N(C)c3ccc(C)cc3C(=O)N4C)cc2)cc1` the Activity [1] was 93%, the Activity [2] was 78% and the Activity [3] was 99%. For the same compound, the Activity [4] was 81%, the Activity [5] was 55% and the Activity [6] was 86%. It also gave an Activity [7] of 80%, an Activity [8] of 76% and an Activity [9] of 84%. For the same compound, the Activity [10] was 91%, the Activity [11] was 83% and the Activity [12] was 89%. It also gave an Activity [13] of 89%, an Activity [14] of 89% and an Activity [15] of 100%. It also gave an Activity [16] of 100%, an Activity [17] of 50% and an Activity [18] of 54%. It also gave an Activity [19] of 86%, an Activity [20] of 58% and an Activity [21] of 86%. The Activity [22] was 89%, the Activity [23] was 98% and the Activity [24] was 74%. It also gave an Activity [25] of 100%.

`C=CC(=O)Nc1ccc(C(=O)Nc2ccc(Nc3ncc4c(n3)N(C)c3ccc(C)cc3C(=O)N4C)cc2)cc1` gave an Activity [1] of 100%, an Activity [2] of 79% and an Activity [3] of 96%. The Activity [4] was 78%, the Activity [5] was 99% and the Activity [6] was 100%. For the same compound, the Activity [7] was 92%, the Activity [8] was 62% and the Activity [9] was 75%. It also gave an Activity [10] of 87%, an Activity [11] of 100% and an Activity [12] of 98%. It also gave an Activity [13] of 92%, an Activity [14] of 73% and an Activity [15] of 97%. It also gave an Activity [16] of 90%, an Activity [17] of 100% and an Activity [18] of 99%. The Activity [19] was 67%, the Activity [20] was 93% and the Activity [21] was 92%. The Activity [22] was 58%, the Activity [23] was 100% and the Activity [24] was 90%. The Activity [25] was 87%.

— ChEMBL document CHEMBL4184148 (Bioorg Med Chem Lett, 2017)
